Shown are actives, neighbours in structure and some others; about 1.3% of the full set was active somewhere.
H9c2 TAG inh: reduces triacylglycerol accumulation in H9c2 cells | Nile Red lipid (TAG) fluorescence; cells loaded with 200 µM oleic acid | inhibition, % at 12.5 µM | actives 0.66% (n = 230,000) | AID 651582;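 active = pattern-corrected inhibition of lipid staining of at least 50% with the nuclear-stain viability signal not falling by more than 50%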;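 also: 0% = DMSO wells and 100% = triacsin C control wells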
HGIII-sPLA2 inh: Blocks human group III sPLA2 activity. Q9NZ20. QFRET BODIPY PC-A2 liposome hydrolysis, fluorescence. inhibition, % at 12.2 µM. actives 0.56% (n = 370,000). AID 743126;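 active = inhibition above mean plus 3 SD of compounds lying within the high and low control bounds, cut at about 19% in these data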;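 also: 0% = median of test compound wells and 100% = no enzyme DMSO wells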
Target sequence (Q9NZ20 whole entry, looked up): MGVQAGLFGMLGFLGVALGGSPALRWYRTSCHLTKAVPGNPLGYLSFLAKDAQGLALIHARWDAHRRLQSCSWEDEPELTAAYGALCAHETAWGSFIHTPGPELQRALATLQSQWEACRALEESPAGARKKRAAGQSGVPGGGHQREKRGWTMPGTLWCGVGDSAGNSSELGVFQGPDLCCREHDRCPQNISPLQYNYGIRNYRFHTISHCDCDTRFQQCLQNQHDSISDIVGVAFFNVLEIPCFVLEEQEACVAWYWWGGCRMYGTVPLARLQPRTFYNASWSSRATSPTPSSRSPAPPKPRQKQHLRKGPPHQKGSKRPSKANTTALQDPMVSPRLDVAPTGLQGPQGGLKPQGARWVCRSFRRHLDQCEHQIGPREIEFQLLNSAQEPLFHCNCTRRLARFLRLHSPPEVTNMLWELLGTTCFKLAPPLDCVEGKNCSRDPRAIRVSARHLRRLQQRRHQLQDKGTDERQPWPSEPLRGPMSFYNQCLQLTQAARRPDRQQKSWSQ
Efflux pump mplx: inhibitors of Candida antifungal efflux pumps expressed in yeast | S. cerevisiae Candida pump triplex, Nile Red efflux | inhibition, % at 10 µM | actives 0.44% (n = 330,000) | AID 485275;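 active = plate passing quality check with inhibition over a set limit, or well fluorescence over plate mean plus 4 SD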;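 also: Nile Red retained in pooled yeast measured as flow cytometry median fluorescence; 0% = buffer negative control and 100% = Enniatin B positive control; higher means more Nile Red kept so more efflux inhibition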
MT1-MMP act inh: MT1-MMP (human) activation inhibition. GFP/RFP ratio change, % at 20 µM. actives 0.061% (n = 360,000). HT1080 RFP-PRO-GFP cells, GFP/RFP ratio fluorescence, overnight; percent of plate control window, DMSO zero. P50281;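 active = GFP/RFP ratio change of at least 30% with cell ATP level not reduced by more than half and red fluorescence within 50% of control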
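Test system: HT1080 cells expressing an RFP-PRO-GFP fluorescent reporter construct / Compound dosing: single-point 20 µM compound, 1% DMSO / Schedule: cells overnight before dosing, compound overnight, 37 °C, 5% CO2 / Evaluation: GFP/RFP fluorescence ratio / Control set: DMSO and RFP-L50D-GFP cell wells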
MT1-MMP conf: MT1-MMP (human) activation inhibition, single-concentration validation | shares compounds with MT1-MMP act inh | HT1080 RFP-PRO-GFP cells, GFP and RFP fluorescence ratio, overnight | inhibition, % at 20 µM | actives 10% (n = 200);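 active = inhibition of at least 50% in the primary cell screen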
Starred values were filed as active, the others as inactive; . = not tested or not shown.

SMILES	H9c2 TAG inh	HGIII-sPLA2 inh	Efflux pump mplx	MT1-MMP act inh	MT1-MMP conf
COc1ccccc1/C=N/NC(=O)C(=O)Nc1ccccc1OC(F)(F)C(F)F	.	11	0	1	.
CCCCc1nc(C(N)=O)c2[nH]c(=O)n(-c3ccc(OC)c(OC)c3)c2n1	.	.	0	0	.
Cc1ccc(C(=O)NNc2c3ccccc3nc3ccccc23)cc1	4	8	0	37*	39
COc1cccc2c1OC[C@@H](CO)[C@H]2N(C)C(=O)Nc1ccc(Cl)cc1Cl	.	-8	0	32*	13
COc1ccc(OC)c(CN2C(=O)CSCC2(C)C(=O)Nc2c(C)cccc2C)c1 (configuration not stated)	.	3	.	10	.
O=C(Nc1ccc2ccccc2c1)C(c1ccc(C(F)(F)F)cc1)n1c(=O)c(-c2cc3ccccc3[nH]2)nc2ccccc21 (configuration not stated)	.	6	.	-11	.
CCCCn1c(-c2csc3c2CCCC3)n[nH]c1=S	.	19	0	.	.
CN(C)c1ccc(Cc2cc3c(O)ccc(O)c3cc(Cc3ccc(N(C)C)cc3)c2=O)cc1	-1	17	.	33*	23
Oc1ccc(N=Nc2cccc(C(F)(F)F)c2)cc1C=Nc1ccc(N2CCOCC2)cc1	.	1	0	45*	14
Nc1ccc(N2CCN(C(=O)c3ccco3)CC2)cc1	.	-6	0	43*	1
C=C1CC(COc2ccc3c(C)c(Cl)c(=O)oc3c2)(c2ccccc2)OC1=O (configuration not stated)	77	0	.	5	.
COc1ccc(-c2nnc(NC(=O)CSc3ccc(Cl)cc3)s2)cc1OC	.	9	0	37*	6
Cc1ccc(CNCCC2=CCCCC2)cc1	.	3	0	0	.
Cc1cc2ccccc2n1CCNC(=O)C1CC1	3	8	0	32*	2
CN1CCN(C(=O)c2cnc(Cc3c[nH]c4ccccc34)c(I)c2)CC1	-5	-36	.	3	.
CCn1c(O)c(/C=N/n2cnnc2)sc1=S	.	-3	0	30*	3
CC1=C[C@H](C)[C@H](c2c(F)cccc2Cl)CC1=O	7	.	0	4	.
CN(Cc1ccc2nsnc2c1)C(=O)C1CCC(=O)N(CCc2ccccc2)C1 (configuration not stated)	140	9	.	5	.
COc1ccc2nc(-n3c(O)c(C4=c5ccccc5=NC4=O)[nH]c3=S)sc2c1	.	2	0	35*	34
Cc1c(NC(=S)/C=C2\N(C)c3ccccc3C2(C)C)c(=O)n(-c2ccccc2)n1C	.	6	0	33*	13
COc1ccccc1NC(=O)CCN1C(=O)/C(=C\c2cc(OC)c(OC)c(OC)c2)SC1=S	.	1	0	36*	20
COc1ccc(-c2cc(NC(=O)Cc3c[nH]c4ccccc34)ccc2Nc2cccnc2)cc1F	.	-24	.	.	.
Nc1ccc(N2CCN(C(=O)c3cccs3)CC2)cc1	5	-6	0	33*	1
CC(C)(C)c1ccc(OCCNC(=O)c2ncn[nH]2)cc1	1	-43	0	36*	5
O=C(NNc1c2ccccc2nc2ccccc12)c1ccc(Cl)cc1	.	13	0	40*	26
SMILES	H9c2 TAG inh	HGIII-sPLA2 inh	Efflux pump mplx	MT1-MMP act inh	MT1-MMP conf
CC1C(=O)N(Cc2cn(CC3CCCCC3)nn2)CCS(=O)(=O)N1Cc1ccc(-c2ccc(Cl)cc2)cc1 (configuration not stated)	32	.	.	40*	11
Cc1cc2ccccc2n1CCNC(=O)C1CCCCC1	13	2	0	38*	2
Cc1ccc2c(c1)[C@H]1[C@H](CO2)[C@H](c2ccccc2)[C@]2(C)C(=O)Nc3ccc(Cl)cc3C(=O)N12	42	4	0	-23	.
O[C@H](COc1cccc(F)c1)CN1CCC(C(O)(c2ccccc2)c2ccccc2)CC1	.	-20	.	.	.
CCOc1ccc(N2CC(=O)SC2=S)cc1	.	-5	0	37*	2
Nc1cccc2[nH]c(C(F)(F)F)nc12	0	-4	0	51*	27
CNc1ccccc1C(C)(C)c1cc(-c2cccc(Br)c2)no1	-10	1	0	62*	54*
COc1ccccc1NC(=O)c1ccc(S(=O)(=O)N(C)c2ccccc2OC)cc1	3	5	0	35*	10
CN(C)CCNC(=O)C(=O)NCC1CCCN1S(=O)(=O)c1cccs1 (configuration not stated)	-11	5	0	-5	.
O=C(NCCCN1CCOCC1)C(=O)N/N=C/c1ccccc1Cl	6	5	0	-2	.

Source: PubChem BioAssay
